Results reported in ChEMBL document CHEMBL4818983, “Structure-activity relationship and hypoglycemic activity of tricyclic matrines with advantage of treating diabetic nephropathy” (Eur J Med Chem, 2020).
Active and inactive are the calls of the source. No cut-off for these calls is given here.

Tests used:
HepG2 [1] = experiment: Increase in glucose consumption in human HepG2 cells assessed as Gx/GDMSO ratio at 5 mM by glucose oxidase assay; type: functional
Outline: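 HepG2 glucose consumption screen. Test compounds at 25 μM, metformin at 5 mM. Activity expressed as ratio of glucose consumption to DMSO-treated cells (Gx/G_DMSO).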

L6 [2] = experiment: Induction of glycolysis in rat L6 cells assessed as reduction in cellular ATP production at 20 uM measured after 24 hrs; type: functional, cell-based
Outline: (§1)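 L6 myotubes treated with DMSO, compound or RGZ (20 μM) at the indicated concentrations for 24 h. Culture supernatants assayed for glucose consumption and lactate release; lysed cells assayed for ATP, normalized to protein. Mean ± SD of 3 independent experiments vs DMSO.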

Mus musculus [3] = experiment: Anti-diabetic activity in high fat diet-fed KK-Ay mouse model of obesity and diabetes assessed reduction in total protein level in urine at 5 mg/kg, po measured after 24 hrs; type: functional, organism-based
Outline: (§2)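 Before study end, 24-h urine collected from C57BL/6J controls and KK-Ay mice (untreated, oral 50 or 100 mg/kg compound, or 5 mg/kg rosiglitazone). Volume, glucose, total protein and microalbumin measured by kits. Mean ± SD, 8-9 mice per group, vs C57BL/6J or untreated KK-Ay.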

[4] = Effect on high fat diet-fed KK-Ay mouse model of obesity and diabetes assessed as total body weight gain at 5 mg/kg, po (reference value: 43.5 +/- 5.24 g); type: ADME, organism-based; settings: in vivo
Outline: (§3)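 KK-Ay mice on lipogenic diet, with C57BL/6J mice as normal controls, dosed orally at 50 or 100 mg/kg (test) or 5 mg/kg (RGZ). Food intake (g/day), water intake (mL/day) and body weight recorded before and after treatment; body weight gain calculated. Mean±SD, 8-9 mice per group.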

L6 [5] = experiment: Increase in glucose consumption in rat L6 cells at 20 uM after 24 hrs by glucose oxidase assay; type: functional, cell-based; outline: as §1
Mus musculus [6] = experiment: Antidiabetic activity in KK-Ay mouse assessed as reduction in fasting blood glucose level at 5 mg/kg, po for 50 days by glucose oxidase method (reference value: 13.2 +/- 2.06 mM); type: functional; settings: time 50 day
Outline: (§4)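 Lipogenic-diet KK-Ay mice given 50 or 100 mg/kg compound or 5 mg/kg rosiglitazone orally for 50 days, C57BL/6J as normal controls. Fasting blood glucose, glycosylated haemoglobin, AGE, insulin, HOMA-IR, cholesterol, LDL-c, TG, serum creatinine and BUN determined. Mean ± SD, 8-9 mice per group.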

[7] = Effect on high fat diet-fed KK-Ay mouse model of obesity and diabetes assessed as water intake at 5 mg/kg, po (reference value: 21.2 +/- 4.17 ml/day); type: ADME, organism-based; settings: in vivo; outline: as §3
HepG2 [8] = experiment: Increase in glucose consumption in human HepG2 cells at 20 uM measured after 24 hrs; type: functional, cell-based
Outline: (§5)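 HepG2 cells treated 24 h at the indicated concentrations; RGZ as reference. Supernatants used for glucose consumption and lactate release; lysed cells used for ATP, normalized to protein content. Mean ± SD of 3 or 4 separate experiments; compared with DMSO.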

Mus musculus [9] = experiment: Antidiabetic activity in KK-Ay mouse assessed as effect on HOMA-IR level at 5 mg/kg, […] by ELISA (reference value: 137 +/- 18.4); type: functional
Mus musculus [10] = experiment: Antidiabetic activity in KK-Ay mouse assessed as effect on serum Creatinine level at 5 mg/kg, po for 24 hrs by ELISA (reference value: 124 +/- 35.1 uM); type: functional
Mus musculus [11] = experiment: Anti-diabetic activity in high fat diet-fed KK-Ay mouse model of obesity and diabetes assessed as reduction in microalbumin level in urine at 5 mg/kg, po measured after 24 hrs; type: functional, organism-based; outline: as §2
Mus musculus [12] = experiment: Anti-diabetic activity in high fat diet-fed KK-Ay mouse model of obesity and diabetes assessed as improved pathological changes in pancreas at 5 mg/kg, po by hematoxylin and eosin staining based histopathological analysis; type: functional, organism-based
Outline: (§6)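 Mice sacrificed at study end, with KK-Ay given 50 or 100 mg/kg compound or 5 mg/kg rosiglitazone orally and C57BL/6J as normal controls. Kidney and pancreas sections H&E stained, imaged at 200×, pathological changes scored. Mean ± SD of 8-9 mice per group.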

Mus musculus [13] = experiment: Antidiabetic activity in KK-Ay mouse assessed as effect on cholesterol level at 5 mg/kg, […] by ELISA (reference value: 7.38 +/- 1.03 mM); type: functional
Mus musculus [14] = experiment: Antidiabetic activity in KK-Ay mouse assessed as effect on Triglycerides level at 5 mg/kg, po for 24 hrs by ELISA (reference value: 4.01 +/- 1.83 mM); type: functional
L6 [15] = experiment: Increase in glucose consumption in rat L6 cells at 20 uM measured after 24 hrs; type: functional, cell-based; outline: as §1
Mus musculus [16] = experiment: Anti-diabetic activity in overnight fasted diabetic KK-Ay mouse assessed as increase in insulin responsiveness by measuring blood glucose at 5 mg/kg, po measured after 35 days by insulin tolerance test; type: functional, organism-based; settings: time 35.0 day
Outline: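 KK-Ay mice orally treated with 50 or 100 mg/kg compound or 5 mg/kg rosiglitazone, C57BL/6J as normal controls. After 35 days of treatment, oral glucose tolerance test and insulin tolerance test run. Blood glucose plotted against time, AUC calculated. Mean ± SD, 8-9 mice per group.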

HepG2 [17] = experiment: Induction of glycolysis in human HepG2 cells assessed as reduction in cellular ATP production at 20 uM measured after 24 hrs; type: functional, cell-based; outline: as §5
Mus musculus [18] = experiment: Antidiabetic activity in KK-Ay mouse assessed as effect on insulin level at 5 mg/kg, […] by ELISA (reference value: 226 +/- 15.5 mU/l); type: functional
[19] = Effect on high fat diet-fed KK-Ay mouse model of obesity and diabetes assessed as food intake at 5 mg/kg, po (reference value: 5.67 +/- 0.55 g/day); type: ADME, organism-based; settings: in vivo; outline: as §3
Mus musculus [20] = experiment: Anti-diabetic activity in high fat diet-fed KK-Ay mouse model of obesity and diabetes assessed as improved pathological changes in kidney at 5 mg/kg, po by hematoxylin and eosin staining based histopathological analysis; type: functional, organism-based; outline: as §6
Mus musculus [21] = experiment: Antidiabetic activity in KK-Ay mouse assessed as effect on BUN level at 5 mg/kg, […] by ELISA (reference value: 12.8 +/- 2.97 mM); type: functional
Mus musculus [22] = experiment: Antidiabetic activity in KK-Ay mouse assessed as effect on AGE level at 5 mg/kg, […] by ELISA (Rvb 2.85 +/- 0.92 ug/ml); type: functional
HepG2 [23] = experiment: Induction of glycolysis in human HepG2 cells assessed as increase in lactate release at 20 uM measured after 24 hrs
Mus musculus [24] = experiment: Antidiabetic activity in KK-Ay mouse assessed as effect on LDL level at 5 mg/kg, […] by ELISA (reference value: 1.11 +/- 0.24 mM); type: functional
Mus musculus [25] = experiment: Antidiabetic activity in KK-Ay mouse assessed as effect on glycosylated haemoglobin level at 5 mg/kg, po for 50 days by glucose oxidase method (reference value: 8.74 +/- 1.08%); type: functional; settings: time 50 day; outline: as §4
L6 [26] = experiment: Induction of glycolysis in rat L6 cells assessed as increase in lactate release at 20 uM measured after 24 hrs

With `CN(C)C(=N)NC(=N)N` [METFORMIN] the Ratio (HepG2 [1]) was 1.53.

With `CN(CCOc1ccc(CC2SC(=O)NC2=O)cc1)c1ccccn1` (stereo unspecified) [ROSIGLITAZONE] the Activity (L6 [2]) was “Dose-Dependent Effect”, the Activity (Mus musculus [3]) was “Active” and the Activity [4] was 6.82 g. The Activity (L6 [5]) was “Active”, the Activity (Mus musculus [6]) was 7.66 mM and the Activity [7] was 6.1 mL/day. For the same compound, the Activity (HepG2 [8]) was “Active”, the Activity (Mus musculus [9]) was 30.4 and the Activity (Mus musculus [10]) was 51.6 µM. The Activity (Mus musculus [11]) was “Active”, the Activity (Mus musculus [12]) was “Active” and the Activity (Mus musculus [13]) was 8.31 mM. For the same compound, the Activity (Mus musculus [14]) was 1.84 mM, the Activity (L6 [15]) was “Active” and the Activity (Mus musculus [16]) was “Active”. The Activity (HepG2 [17]) was “Active”, the Activity (Mus musculus [18]) was 89.3 mU/L and the Activity [19] was 4.58 g/day. The Activity (Mus musculus [20]) was “Active”, the Activity (Mus musculus [21]) was 12 mM and the Activity (Mus musculus [22]) was 1.27 µg/mL. For the same compound, the Activity (HepG2 [23]) was “Active”, the Activity (Mus musculus [24]) was 1.08 mM and the Activity (Mus musculus [25]) was 6.09%. The Activity (L6 [26]) was “Active”.
